Screening data deposited in PubChem BioAssay by several laboratories.
ABHD5 PLIN5 PPI = inhibitors of human ABHD5-perilipin-5 interaction; Split G. princeps luciferase complementation, luminescence, 4 h; AID 602281; inhibition, % at 4 µM; Q00G26+Q8WTS1; hit rate 0.78% among 360,000;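 active = inhibition above the mean inhibition across every tested compound plus 3 SD, cut at about 22% in these data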
Target sequence (Q00G26 whole entry, looked up): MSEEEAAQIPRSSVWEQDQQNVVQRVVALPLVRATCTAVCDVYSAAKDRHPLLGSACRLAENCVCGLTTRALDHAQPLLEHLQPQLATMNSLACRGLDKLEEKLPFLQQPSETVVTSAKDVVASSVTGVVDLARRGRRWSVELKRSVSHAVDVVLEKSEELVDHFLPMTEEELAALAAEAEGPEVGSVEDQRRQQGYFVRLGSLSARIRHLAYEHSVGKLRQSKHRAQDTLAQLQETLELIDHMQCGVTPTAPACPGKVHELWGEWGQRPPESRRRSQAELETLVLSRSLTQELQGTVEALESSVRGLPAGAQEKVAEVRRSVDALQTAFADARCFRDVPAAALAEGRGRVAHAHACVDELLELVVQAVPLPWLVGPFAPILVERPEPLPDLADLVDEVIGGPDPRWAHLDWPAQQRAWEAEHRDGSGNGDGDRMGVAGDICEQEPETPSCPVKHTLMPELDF
Target sequence (Q8WTS1 whole entry, looked up): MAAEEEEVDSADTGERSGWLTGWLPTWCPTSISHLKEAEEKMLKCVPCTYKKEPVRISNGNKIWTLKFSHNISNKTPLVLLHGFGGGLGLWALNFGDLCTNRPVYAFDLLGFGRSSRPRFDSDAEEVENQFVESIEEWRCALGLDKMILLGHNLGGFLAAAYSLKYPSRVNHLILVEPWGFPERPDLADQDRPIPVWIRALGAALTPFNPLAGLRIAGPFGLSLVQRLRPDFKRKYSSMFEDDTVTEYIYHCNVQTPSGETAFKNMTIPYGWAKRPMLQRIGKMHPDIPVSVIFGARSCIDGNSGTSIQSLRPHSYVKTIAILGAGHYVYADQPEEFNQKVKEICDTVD
APOBEC3G inh = APOBEC3G (human) deaminase inhibition; inhibition, % at 20 µM; Q9HC16; AID 493012; recombinant A3G, ssDNA deamination FAM/TAMRA fluorescence; hit rate 0.28% among 330,000;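 active = inhibition of at least 40% at 20 µM, with no more than 30% in the related APOBEC3A deaminase screen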
FN deposit inh = fibronectin deposition inhibition; AH1F fibroblasts, Alexa488-fibronectin deposition fluorescence, overnight; inhibition, % at 12.6 µM; hit rate 0.086% among 350,000;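 active = mean inhibition across replicates of 30% or more, regardless of how many single replicates reach that level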
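Material: AH1F fibroblast monolayer depositing Alexa488-labelled fibronectin into matrix / Amount: 10000 AH1F cells per well / Signal: fluorescence 485/525 nm / Medium: DMEM, 2% serum / Compound: single dose, pinned / Incubation: 1 h cell adhesion before compound, then overnight fibronectin incubation / Reagent: Alexa488-FN, 24 nM final / Read-out: inhibition of fibronectin deposition signal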
A3A deaminase = inhibitors of human APOBEC3A DNA deaminase; P31941; recombinant A3A, FAM/TAMRA ssDNA deamination fluorescence; inhibition, % at 20 µM; hit rate 0.41% among 330,000; AID 493011;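 active = at least 40% inhibition at 20 µM here, with at most 30% in a related deaminase screen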
Hits are given with their value; . = inactive; / = not tested or not shown. The list is not random: actives were taken first. Their share in the collection is about 1.2%.

SMILES	ABHD5 PLIN5 PPI	APOBEC3G inh	FN deposit inh	A3A deaminase
O=C(CCNS(=O)(=O)c1cccc2nonc12)NC1CCCc2ccccc21 (configuration not stated)	.	.	36	.
O=C(NCC(F)(F)F)[C@@H]1[C@@H](CO)[C@@H]2Cn3c(cccc3=O)[C@H]1N2C(=O)C1CCC1	/	/	.	/
C=CCC[C@H](Cc1ccc(F)cc1)C(=O)OC[C@H](Cc1c[nH]c2ccccc12)NC(=O)[C@@H](CC=C)CC(=O)N[C@@H](CO)Cc1ccccc1	.	.	32	.
CN1C(=O)c2cc(NC(=O)c3cccs3)ccc2OC[C@@H]2O[C@H](CC(=O)NCC3CC3)CC[C@H]21	/	/	.	/
COc1cccc(S(=O)(=O)N(C)C[C@@H]2OCc3ccccc3-c3ccccc3C(=O)N([C@H](C)CO)C[C@H]2C)c1	/	/	.	/
CN(C)CCCN(C(=O)COc1ccccc1)c1nc2ccc(Cl)cc2s1	.	.	.	.
COCC(C)n1c(SCc2nc(N)nc(Nc3ccccc3C)n2)nc2ccccc2c1=O (configuration not stated)	.	.	33	.
C/C=C/c1ccc2c(c1)O[C@@H](CN(C)C(=O)Nc1ccc(C(F)(F)F)cc1)[C@H](C)CN([C@@H](C)CO)S2(=O)=O	/	/	.	/
CCOC(=O)c1cc(-c2ccccc2)sc1NC(=O)C(C)C	.	.	.	.
N#C/C(=C/c1ccc(N2CCCCCC2)o1)c1ccc(F)cc1	71	.	/	.
O=C(/C=C/c1ccc2c(c1)OCO2)Nc1cccnc1	.	.	.	.
Cc1cccc(NC(=O)C2CCN(S(=O)(=O)c3c(C)noc3/C=C/c3ccco3)CC2)n1	23	.	.	.
O=C(O)c1cc(Nc2cc(Cl)c3nonc3c2[N+](=O)[O-])ccc1O	23	.	.	.
CN(C)CCCNC(=O)C[C@H]1C[C@H](C(=O)N2CCCCC2)[C@@]2(CCc3ccccc3)c3[nH]c4ccc(Cl)cc4c3CCN2C1=O	22	.	.	.
Nc1c(C(=O)NCc2ccco2)nnn1Cc1ccccc1	.	.	30	.
O=S(=O)(c1cccc(F)c1)N1CC[C@H]2[C@H](CO)Nc3ccc(-c4cccc(F)c4)cc3[C@H]21	/	/	36	/
C=CCn1c(-c2cccc(S(=O)(=O)N3CCOCC3)c2)n[nH]c1=S	.	.	.	.
COc1ccc(CCCc2n[nH]c(=S)n2C)cc1C	.	.	/	.
C=CCn1c(-c2ccc(OC)c(OC)c2)n[nH]c1=S	.	.	.	.
Cc1sc2nc(SCC(=O)NCc3ccco3)n(-c3ccccc3)c(=O)c2c1C	.	.	/	.
Cc1ccc(N(CC(=O)NCc2ccco2)S(=O)(=O)c2ccccc2)cc1	.	.	30	.
COc1ccc(CCN2C(=O)C=CC2=O)cc1OC	53	/	.	/
O=C(/C=C/c1ccncc1)c1ccc(NC(=O)c2ccccc2F)cc1	95	/	/	/
CC(=O)Nc1ccc(/C=C(\C#N)C(=O)NCc2ccccc2)cc1	.	.	33	.
CN(C)CC(=O)N1[C@@H](C#N)[C@H](c2ccccc2-c2ccccc2F)[C@@H]1CO	/	/	.	/
SMILES	ABHD5 PLIN5 PPI	APOBEC3G inh	FN deposit inh	A3A deaminase
Cc1cc(C)c2nc(N(CCCN(C)C)C(=O)C3=COCCO3)sc2c1	.	.	.	.
CCC(=O)Nc1ccc2c(c1)C(=O)N(C)C[C@@H](OC)[C@@H](C)CN(C(=O)CN1CCOCC1)[C@@H](C)CO2	/	/	.	/
O=C(/C=C/c1cccs1)N1CCC2(CC1)Oc1ccc(Cl)cc1C(=O)C21CC(c2cccnc2)=NO1 (configuration not stated)	.	.	31	.
CC1CCN(C(=S)c2ccc(O)cc2)CC1	.	.	.	.
COc1cccc(-c2ccc3c(c2)[C@@H]2[C@@H](CCN2S(=O)(=O)c2cccc(OC)c2)[C@@H](CO)N3)c1	/	/	38	/
Cn1nnnc1Sc1ncnc2scc(-c3ccccc3)c12	.	.	.	.
Cc1cc(-c2csc(N)n2)c(C)n1Cc1ccco1	23	.	.	.
CCOc1cccc2c1OC(c1cc(OC)c(OC)c(OC)c1)N1N=C(c3ccc(C)o3)CC21 (configuration not stated)	25	.	/	.
COCC#Cc1ccc([C@H]2[C@H]3CN(C(=O)C4CC4)CC(=O)N3[C@H]2CO)cc1	/	/	.	/
COc1ccc(S(=O)(=O)N2CCN(C(=O)CN3C(=O)NC4(CCCC4)C3=O)CC2)cc1	.	.	.	.
N#Cc1ccc(-c2ccc3c(c2)[C@@H]2[C@@H](CCN2S(=O)(=O)c2cccc(F)c2)[C@@H](CO)N3)cc1	/	/	35	/
COc1ccc(NC(=O)c2cc(-c3ccc(C)o3)nc3ccccc23)c(OC)c1	.	.	.	.
Nc1c(C(=O)NCc2ccco2)nnn1-c1ccccc1	.	.	.	.
COCC(=O)Nc1ccc2c(c1)[C@@H]1C[C@H](CC(=O)N3CCCCC3)O[C@@H](CO)[C@@H]1O2	/	/	.	/
CC(NC(=O)/C(C#N)=C/c1ccc([N+](=O)[O-])o1)c1ccccc1 (configuration not stated)	29	.	.	.
CCN(C(=O)CN1C(=O)S/C(=C\c2ccc(F)cc2)C1=O)C1CCS(=O)(=O)C1 (configuration not stated)	23	.	.	.
CN1c2ccc(C#Cc3cccnc3)cc2[C@H]2[C@H](CCN2C(=O)C2CCCCC2)[C@H]1CO	/	/	.	/
N#C/C(=N/Nc1ccc(OC(F)(F)F)cc1)C(N)=S	.	.	.	.
CN(C)C(=O)C[C@H]1CC[C@H]2[C@@H](COC[C@H](O)CN2C(=O)C2CC2)O1	/	/	.	/
CN(C)C(=O)CSc1nc2cc(S(=O)(=O)N3CCOCC3)ccc2o1	.	.	.	.
N#C/C(=C/c1ccc(N2CCOCC2)o1)c1ccc(Br)cc1	63	.	/	.
O=[N+]([O-])c1c(Nc2ccccc2O)cc(Cl)c2nonc12	63	.	.	.
O=C(NCc1ccco1)c1cnn2c(C(F)(F)F)cc(-c3ccccc3)nc12	.	.	/	.
CCCCn1c(-c2csc(CCC)c2)n[nH]c1=S	.	/	.	/
COc1ccc(-c2cc(C(F)(F)F)n3ncc(C(=O)NCc4ccco4)c3n2)cc1	23	.	/	.
N#C/C(=C/c1ccc(N2CCCCCC2)o1)c1cccc(F)c1	59	.	/	.
CCC(C)N1CCN(C(=O)C2CCN(S(=O)(=O)c3c(C)noc3/C=C/c3ccco3)CC2)CC1 (configuration not stated)	.	.	.	.
C[C@@H]1CCCCO[C@H](CN(C)CC2CC2)[C@H](C)CN([C@H](C)CO)C(=O)c2cc(N(C)C)ccc2O1	/	/	.	/
